Experimental data published in PMC5905822 (International Journal of Nanomedicine, 2018).

What was measured:
human liver microsomes = settings: cited from earlier work
rat liver microsomes = settings: cited from earlier work
[1] = Plasma pharmacokinetics in rats after intravenous injection; assay type: in vivo, Sprague Dawley (SD) rats
How it was run: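 Male SD rats (220–250 g), fasted overnight and randomized (n=6/group), got 6 mg/kg iv of free or lipid-carrier-formulated ester. An automated collector drew blood at 2–300 min, with saline volume replacement. Plasma was prepared cold and stored at −80°C, then extracted with ice-cold acetonitrile plus internal standard, dried under nitrogen and reconstituted in methanol. LC-MS measured the parent ester and its hydrolysed metabolite.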

In the case of CC1(C)C2CCC1(C)C(OC(=O)C(O)Cc1ccc(O)c(O)c1)C2 (stereo not shown) [DBZ, 1,7,7-trimethylbicyclo[2.2.1]heptan-2-yl 3-[3,4-dihydroxyphenyl]-2-hydroxy-propanoate], the “Metabolism by the liver microsomal enzymes” value (human liver microsomes) is given as “metabolized quickly”, the “Metabolism by the liver microsomal enzymes” value (rat liver microsomes) is given as “metabolized quickly” and the “MRT0–∞ of plasma DBZ” value ([1]; analyte DBZ, rats, intravenous, 6 mg/kg) is given as 0.149±0.015 H. For the same compound, the “Elimination from the blood circulation after injection” value ([1]; preliminary pharmacokinetic studies in rats) was “eliminated quickly”.
